# Sampled rows, rich in hits. Any-hit rate of the full collection: about 2.1%.
# MT stabilizer: microtubule stabilizers in HeLa cells, primary screen, imaging, high-content imaging. actives 0.83% (n = 200,000). AID 2205, 2009. HeLa tubulin immunostaining HCS, 24 h; share of cells brighter than vehicle mean+2SD. % tubulin-high responders, % at 10 µM;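 active = plate Z-score above 3 for both tubulin-high and condensed-nucleus cell shares, with cell loss under 80%, at 10 µM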;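 also: anti alpha tubulin signal scored within the nucleus-defined area of each cell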
# Dynein transport: inhibitors of GR-EGFP nuclear translocation, primary screen, dynein cargo transport inhibitor project, imaging, high-content, 3617.4 mouse cells | test concentration mostly 20 µM; stimulated with dexamethasone, 1 µM; active compounds read low | z-score, hits read low | actives 0.47% (n = 220,000);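 active = plate z-score of nuclear minus cytoplasmic receptor signal below a set negative limit, without overly bright fluorescence or cell loss, cut at about -3.5 in these data, passing the limit was not always enough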;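 also: z-score of nuclear minus cytoplasmic ring GR-EGFP intensity difference per well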
#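 medium = tetracycline-free induction medium containing charcoal-stripped FBS | also added = 1.0 µM final dexamethasone stimulus | schedule = 48 h induction, 1 h compound, 30 min dex at 37 °C | technique = fixed, Hoechst-stained cells imaged at 10x for EGFP | measure = GR-EGFP nuclear translocation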
# Autophagy HCS: autophagy modulators in MEF cells, primary screen, imaging, high-content, MEF GFP-LC3; MEF GFP-LC3 puncta imaging; test concentration mostly 10 µM; calls only at 10 µM (by protocol); actives 0.98% (n = 190,000);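 active = percentage of spot-positive cells more than 3 SD above its plate mean, without a fluorescence outlier flag or 80% toxicity; inconclusive = no clear call, values can overlap the other calls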
# bCat nuc transl: modulators of beta-catenin nuclear translocation, primary screen, imaging, HeLa cells, immunofluorescence, high-content; nuclear translocation activity, % at 5 µM; actives 0.3% (n = 190,000); AID 1665, 2009;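 active = nuclear translocation activity above 50% at 5 µM, with a well cell count of 50 or more; inconclusive = wells under 50 cells across six images, flagged as toxic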;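 also: per-cell ratio of nuclear to cytoplasmic median beta-catenin stain intensity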
#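 Read-out: Nuclear/cytoplasmic beta-catenin signal ratio, % activation | Assay system: Human HeLa cell line | Times: 24 h compound exposure at 37°C, 5% CO2 | Signal: Fluorescence imaging of beta-catenin antibody stain plus DAPI | Dosing: 5 µM primary, 0.02–20 µM confirmation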
# Hsp70 activator: Hsp70 transcriptional activators, primary screen, cell-based, HeLa, Hsp70 promoter luciferase, luminescence, 10 µM; activation, % at 10 µM; actives 0.04% (n = 200,000); HeLa Hsp70 promoter luciferase reporter; scaled: vehicle 0, proteasome-inhibitor control 100%; AID 1203, 2008;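 active = activation above the mean across all tested compounds plus 3 SD, cutoff set per campaign, cut at about 5.5% in these data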
# Dynein confirm: dynein cargo transport inhibitors, GR-EGFP translocation, confirmation, imaging, high-content imaging, GR-EGFP cells; shares compounds with Dynein transport; 3617.4 GR-EGFP nuclear translocation imaging, dexamethasone-induced; calls only at 20 µM; actives 69% (n = 1,000); AID 463116, 2010;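 active = inhibition of receptor movement into the nucleus at or above a set limit in both runs, with normal cell brightness and cell count; inconclusive = limit reached in only one run, brightness and count normal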;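 also: dexamethasone at 1 µM final in well for 30 min; nuclear minus cytoplasmic GR-EGFP mean intensity difference in channel 2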
# A number is an active result; 0 = inactive; ? = inconclusive; - = no result given; + = active, no number.
SMILES,MT stabilizer,Dynein transport,Autophagy HCS,bCat nuc transl,Hsp70 activator,Dynein confirm
O=[N+]([O-])c1c(NCCCO)cc(SCc2ccco2)c2nonc12,0,-3.5,0,0,0,+
OCCC1CN(C2CCN(c3ccccc3F)CC2)CCN1Cc1ccccc1 (stereo not drawn),0,0,0,0,0,-
Cc1ncc(CO)c2c1OC(C)(C)OC2,-,-,-,0,-,-
NNC(=O)c1csc(Cc2c(Cl)sc3ccc(Cl)cc23)n1,-,0,-,0,-,-
CC(=O)CSc1nnc2c3ccccc3nc(C(C)(C)C)n12,0,0,0,0,0,-
CC(=O)OCCNc1cc(SCc2ccco2)c2nonc2c1[N+](=O)[O-],0,-5.8,0,0,0,+
Cc1onc(-c2c(F)cccc2Cl)c1C(=O)Nc1nc2c(s1)CCCC2,0,0,0,0,0,-
O=C1NN(c2ccc(F)cc2)C(=O)/C1=C\C=C\c1ccco1,0,0,0,0,0,-
CCn1c(SCC(=O)Nc2nc(-c3ccc(C)cc3)cs2)nnc1-c1ccccc1,0,0,0,-,0,-
O=C(CCC(=O)Nc1ccc(Cl)cc1Cl)N/N=C/c1ccc([N+](=O)[O-])o1,0,-5.2,0,0,0,+
C/C=C(\CS(=O)(=O)c1ccccc1)S(=O)(=O)c1ccccc1,0,-3.61,0,0,0,?
COc1ccc(CNC(=O)/C=C/c2ccccc2[N+](=O)[O-])cc1,0,0,0,0,0,-
CC(=O)OCCCNc1cc(Sc2ccc(C)cc2)c2nonc2c1[N+](=O)[O-],0,-4.6,0,0,0,0
Cc1occc1-c1nnc(SCC(=O)N2CCc3ccccc32)o1,0,-4.01,0,-,0,0
O=S(=O)(NCc1ccccc1)c1ccc(Br)c2nsnc12,-,0,-,0,-,-
CCOC(=O)C(=Cc1ccc(-n2ccnc2)cc1)C(=O)OCC,0,-5.6,0,0,0,+
CCC(C)(C)C1CCc2[nH]nc(C(=O)N/N=C(\C)c3ccco3)c2C1 (stereo not drawn),-,-3.8,-,0,-,0
O=C(CCSc1ccc(Cl)cc1)Nc1cccnc1,0,0,0,0,0,-
C=CCn1c(SCc2nc3ccccc3c(=O)[nH]2)nc2scc(C3CC3)c2c1=O,-,0,-,0,-,-
CCC(C)N=C1CC(C)(C)CC(=O)/C1=C(/O)Cc1ccccc1 (stereo not drawn),0,0,0,-,0,-
Cc1ccc(-c2cc(C(=O)N3CCCc4ccccc43)c3ccccc3n2)cc1,0,0,0,0,0,-
COc1ccc(C(=O)CCN2CCN(c3ccccc3OC)CC2)cc1,0,-4.39,0,0,0,+
COc1ccc(CC(=O)n2[nH]c(=O)cc(C)c2=O)cc1OC,-,-5.74,-,0,-,?
NC(=O)Nc1ccc(Cl)cc1,-,0,-,0,-,-
CC1=CC(=O)C(C(C)C)=CC1=NC(=O)c1ccc(C)cc1,0,-4.9,0,0,0,?
SMILES,MT stabilizer,Dynein transport,Autophagy HCS,bCat nuc transl,Hsp70 activator,Dynein confirm
Cn1c(=O)oc2cc(S(=O)(=O)Nc3ccc4c(c3)OCCO4)ccc21,0,0,0,0,0,0
Cc1ccc(NC(=O)CN(C)C(=O)Cn2ncc(Cl)c(Cl)c2=O)cc1,0,-6.3,0,0,0,+
O=C(C[n+]1cc(-c2ccccc2)n2c1CCCCC2)c1ccc(Cl)cc1,0,0,0,0,0,-
CCCCNC(=S)N/N=C/c1ccccc1F,0,0,0,0,0,-
Cc1ccc2[nH]c(=O)c(CN(Cc3ccco3)C(=O)CN3CCCC(C)C3)cc2c1 (stereo not drawn),0,0,0,0,0,-
Cc1ncc(CCl)c2c1OC(C)(C)OC2,0,-4.4,0,-,0,0
CN(C)c1ccc(/C=C/C(=O)c2cccc(Br)c2)cc1,13.7,0,+,0,0,+
CCN1CCN(C(c2cc3cccc(C)c3[nH]c2=O)c2nnnn2Cc2ccccc2)CC1 (stereo not drawn),0,0,0,0,0,-
CCNC1=C(Cl)C(=O)c2ccccc2C1=O,0,0,0,-,0,-
O=[N+]([O-])/C=C/c1cn(Cc2ccccc2)c2ccccc12,0,-4.6,0,0,0,?
COc1ccc2nc(N3CCCC3)c(C#N)cc2c1,0,-4.2,0,-,0,0
COC(=O)c1ccc(-n2ccnc2)cc1,0,0,0,0,0,-
COc1ccc(-n2cccc2/C=C/[N+](=O)[O-])cc1,0,-3.8,0,0,0,+
CCN1CCN(C2=C(Cl)C(=O)N(Cc3ccccc3)C2=O)CC1,0,-4.74,0,0,0,+
Cc1cc(C)c2nc(SCC#N)cc(C)c2c1,0,0,0,0,0,-
O=[N+]([O-])c1c(NCCCO)cc(Sc2ccc(Cl)cc2)c2nonc12,0,-4.7,0,0,0,+
O=S(=O)(CCSc1nc2ccccc2o1)c1nc2ccccc2s1,0,-4.07,+,-,0,+
CCCc1[nH]n(-c2ccc([N+](=O)[O-])cc2)c(=O)c1C(C)=NCc1ccncc1,-,0,-,0,-,-
NC(=O)/C=C/C(=O)Nc1ccc(Cl)cc1,0,-3.68,0,0,0,0
Cc1cc(NS(=O)(=O)c2ccc(NC(=S)NC(=O)c3ccc(C(C)(C)C)cc3)cc2)no1,0,0,0,-,0,-
Cc1ccc(-c2cn3nc(-c4ccccc4)c(-c4ccccc4)nc3n2)cc1,-,0,-,0,-,+
CCOC(=O)c1sc2cc([N+](=O)[O-])cc(SCC(=O)OC)c2c1N,0,0,0,0,0,-
C=CCn1c(C)cc(C(=O)Cn2ncc(Cl)c(Cl)c2=O)c1C,0,-4.6,0,0,0,+
CCc1cccc(NC(=O)c2ccc3c(=O)n4c(nc3c2)CCCCC4)c1,-,0,-,0,-,-
NCC(O)COCCC12CC3CC(CC(C3)C1)C2 (stereo not drawn),0,0,0,0,0,-
SMILES,MT stabilizer,Dynein transport,Autophagy HCS,bCat nuc transl,Hsp70 activator,Dynein confirm
CC(C)(C)c1ccc(OCC(=O)NNC(=S)NC(=O)c2ccccc2[N+](=O)[O-])c(Br)c1,0,0,0,0,0,-
CCOc1ccccc1N1C(=O)CC(Sc2n[nH]c(-c3ccccc3)n2)C1=O (stereo not drawn),0,-4.1,0,0,0,+
O=C(/C=C/c1ccc(N2CCCCC2)c([N+](=O)[O-])c1)c1ccc(O)cc1,0,-3.7,0,0,0,+
CN(C)c1ccc(/C=C/c2ccc3ccccc3n2)cc1,-,0,-,0,-,-
CC(=O)Nc1sc(/C(C#N)=C\c2cccc(Cl)c2)nc1-c1ccc(C)cc1,0,0,?,0,0,0
CSc1ncc(CN2CCc3c([nH]c4ccccc34)C2c2cccc(O)c2)cn1 (stereo not drawn),0,0,0,0,0,-
Cc1nc(NCc2ccco2)c2c3c(sc2n1)CCC3,0,0,0,0,0,-
COc1cccc(F)c1C(=O)NC(=O)Nc1ccc2nc(C)oc2c1,-,0,-,0,-,-
COc1ccc(NCC(=O)Nc2ccc(Br)cc2F)c(OC)c1,-,0,-,0,-,-
